The values below come from ChEMBL document CHEMBL3632559, “α-Halogenated oxaphosphinanes: Synthesis, unexpected reactions and evaluation as inhibitors of cancer cell proliferation” (Eur J Med Chem, 2015).

Data set [1] deals with Caco-2. The data set is described as follows: Antiproliferative activity against human Caco2 cells after 72 hrs by MTT assay. Type of data set: functional, cell-based. In general terms: Tetrazolium assays rely on reduction of a dye to a coloured formazan, in cell work by metabolically active cells.
For data set [2], the system named is MDA-MB-435. The data set is described as follows: Antiinvasive activity in human MDA-MB-435 cells after 24 hrs by matrigel assay in presence of HGF. The data set is classed as functional, cell-based. To be noted: read-out: Ki. The essentials: (§1)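 Boyden chamber inserts loaded with Matrigel diluted 33-fold in PBS, with HGF in the lower chamber. Cells resuspended in DMEM with 0.1% BSA were plated in the upper compartment and incubated 24 h with or without compound. Cells on the lower membrane surface were methanol-fixed, crystal violet-stained and counted. % Inh was computed against untreated migration. Run in triplicate. EC50/Ki were obtained by Hill fit of dose-log response curves.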

A short description of data set [3]: Antiproliferative activity against human HuH7 cells after 72 hrs by MTT assay. The data set is classed as functional, cell-based. To be noted: Huh-7, 72 h.
Data set [4] deals with MDA-MB-231. Put plainly: Antiproliferative activity against human MDA-MB-231 cells after 72 hrs by MTT assay. The data set is classed as functional, cell-based.
Data set [5] is described as follows: Antiinvasive activity in mouse B16F10 cells after 24 hrs by matrigel assay in presence of HGF. Type of data set: functional, cell-based. The settings on record: b16-f10. An outline of the steps: as §1
Data set [6] can be described thus: Antimigratory activity in mouse B16F10 cells after 24 hrs by vitronectin-coated boyden chamber assay. Type of data set: functional, cell-based. The settings on record: b16-f10. An outline of the steps:
(§2)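 Boyden chamber inserts were coated overnight with laminin, fibronectin or vitronectin (human plasma), PBS-washed and blocked 1 h with 0.5% BSA. Cells in DMEM/0.1% BSA were placed in the upper compartment for 24 h with or without compound. Non-migrating cells were wiped off; lower-side cells were methanol-fixed, crystal violet-stained and counted. Run in triplicate. Ki came from Hill fit of dose-log response curves.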

The nature of data set [7]: Antimigratory activity in mouse B16F10 cells after 24 hrs by laminin-coated boyden chamber assay. The data set is classed as functional, cell-based. The settings on record: b16-f10. The essentials: as §2
The test system of data set [8] is MDA-MB-435. Put plainly: Antimigratory activity in human MDA-MB-435 cells after 24 hrs by vitronectin-coated boyden chamber assay. The data set is classed as functional, cell-based. The essentials:
as §2

The test system of data set [9] is MDA-MB-435. The data set is described as follows: Antimigratory activity in human MDA-MB-435 cells after 24 hrs by fibronectin-coated boyden chamber assay. Type of data set: functional, cell-based. An outline of the steps: as §2
For data set [10], the system named is MDA-MB-435. Put plainly: Antimigratory activity in human MDA-MB-435 cells after 24 hrs by laminin-coated boyden chamber assay. The data set is classed as functional, cell-based. The essentials:
as §2

Data set [11] is described as follows: Antimigratory activity in mouse B16F10 cells after 24 hrs by fibronectin-coated boyden chamber assay. Type of data set: functional, cell-based. To be noted: b16-f10. The essentials:
as §2

Data set [12] in a line: Antiproliferative activity against mouse B16F10 cells after 72 hrs by MTT assay. Type of data set: functional, cell-based. The settings on record: B16-F10, 72 h.
In data set [13] the test system is DU-145. Put plainly: Antiproliferative activity against human DU145 cells after 72 hrs by MTT assay. The data set is classed as functional, cell-based.
In data set [14] the test system is MDA-MB-435. Put plainly: Antiproliferative activity against human MDA-MB-435 cells after 72 hrs by MTT assay. The data set is classed as functional, cell-based. To be noted: MDA-MB-435, 72 h.
A short description of data set [15]: Cytotoxicity against mouse B16F10 cells. Type of data set: cell-based. To be noted: b16-f10.
Data set [16] concerns MDA-MB-435. Put plainly: Cytotoxicity against human MDA-MB-435 cells. The data set is classed as cell-based.
The mark [17] stands for this setting: Homo sapiens, Caco-2, 72 h, read-out: IC50.
Setting [18] is: Homo sapiens, MDA-MB-231, 72 h, read-out: IC50.
[19] abbreviates: Homo sapiens, DU-145, 72 h, read-out: IC50.

By IC50 is commonly meant the concentration that inhibits the measured activity by half. As usually defined, the Ki is a dissociation constant, usually derived from enzyme kinetics or from competition with a known ligand.

As to `O=[P@@]1(c2ccccc2)O[C@H](COCc2ccccc2)[C@@H](OCc2ccccc2)[C@H](OCc2ccccc2)[C@@H]1Br`, the 50% inhibitory concentration (IC50) in [1] (setting [17]) was determined as 24700 nM; in data set [3] it was 11.6 nM; in data set [4] (setting [18]), 445 nM; in data set [12], 4.6 nM; in data set [13] (setting [19]), 102 nM; in [14], 0.2 nM. Also, the EC50 in data set [2] amounted to 13 nM. The inhibitory constant (Ki) in data set [5] was found to be 17 nM; in data set [6] it was 21 nM; in data set [7], 10 nM; in [8], 46 nM; in data set [9], 39 nM; in [10] it was 34 nM. Also, the inhibitory constant (Ki) in data set [11] was 46 nM.

As to `O=[P@]1(c2ccccc2)C=C(OCc2ccccc2)[C@H](OCc2ccccc2)[C@@H](COCc2ccccc2)O1`, the half-inhibitory concentration (IC50) worked out at 28400 nM in data set [1] (setting [17]); 37.5 nM in data set [3]; 286 nM in data set [4] (setting [18]); 4.4 nM in data set [12]; 116 nM in data set [13] (setting [19]); 0.52 nM in data set [14].

As for `O=[P@@]1(c2ccccc2)O[C@H](COCc2ccccc2)[C@@H](OCc2ccccc2)[C@H](OCc2ccccc2)[C@@H]1I`, the concentration for half-maximal inhibition (IC50) in data set [1] (setting [17]) came to 20500 nM; in data set [3], 229 nM; in [4] (setting [18]), 466 nM; in data set [12], 7.7 nM; in data set [13] (setting [19]), 215 nM; in data set [14] it was 0.55 nM. For the same compound, in data set [2], the EC50 was determined as 28 nM. Also, the inhibition constant Ki in [5] was 29 nM; in data set [6], 44 nM; in data set [7] it was 17 nM; in data set [8] it was 43 nM; in data set [9] it was 29 nM; in [10], 25 nM. In addition, the inhibitory constant (Ki) in data set [11] was found to be 16 nM.

Regarding `O=[P@@]1(c2ccccc2)O[C@H](COCc2ccccc2)[C@@H](OCc2ccccc2)[C@H](OCc2ccccc2)[C@H]1Cl`, the IC50 in [1] (setting [17]) amounted to 24800 nM; in data set [3], 1170 nM; in data set [4] (setting [18]), 359 nM; in data set [12] it was 7.7 nM; in [13] (setting [19]), 226 nM; in [14], 1.6 nM. The Activity entry in data set [15] and in [16] was “Toxic” each time. In addition, the EC50 in [2] was determined as 35 nM. Moreover, the Ki was found to be 37 nM in data set [5]; 380 nM in data set [6]; 13 nM in data set [7]; 52 nM in data set [8]; 36 nM in data set [9]; 32 nM in data set [10]. Moreover, in data set [11], the affinity, expressed as Ki, was 18 nM.

In the case of `O=[P@@]1(c2ccccc2)O[C@H](COCc2ccccc2)[C@@H](OCc2ccccc2)[C@H](OCc2ccccc2)[C@H]1Br`, the IC50 in data set [1] (setting [17]) came to 29500 nM; in data set [3], 15.8 nM; in data set [4] (setting [18]), 432 nM; in data set [12], 3.8 nM; in data set [13] (setting [19]) it was 86.5 nM; in data set [14], 0.35 nM. In addition, the EC50 in [2] was 30 nM. The Ki came to 32 nM in [5]; 50 nM in data set [6]; 20 nM in data set [7]; 78 nM in data set [8]; 28 nM in data set [9]; 42 nM in data set [10]. Also, the Ki in [11] stood at 30 nM.

For `O=[P@@]1(c2ccccc2)O[C@H](COCc2ccccc2)[C@@H](OCc2ccccc2)[C@H](OCc2ccccc2)[C@H]1F`, the concentration for half-maximal inhibition (IC50) result in [1] (caco-2) was “Not Active”; in data set [3], 12.1 nM; in data set [4] (mda-mb-231), “Not Active”; in data set [12] it was 1.7 nM; in [13] (du-145), “Not Active”; in data set [14], 1.45 nM. In addition, the EC50 in [2] was 31 nM. The inhibition constant (Ki) in [5] was found to be 33 nM; in data set [6], 40 nM; in data set [7], 16 nM; in [8], 66 nM; in data set [9] it was 28 nM; in data set [10] it was 34 nM. For the same compound, the affinity in data set [11], expressed as Ki, was 22 nM.

For `O=[P@@]1(c2ccccc2)O[C@H](COCc2ccccc2)[C@@H](OCc2ccccc2)[C@H](OCc2ccccc2)[C@H]1I`, the IC50 stood at 28600 nM in data set [1] (setting [17]); 13 nM in data set [3]; 478 nM in data set [4] (setting [18]); 4 nM in data set [12]; 104 nM in data set [13] (setting [19]); 0.3 nM in data set [14]. The Activity result in data set [15] and in [16] was “Toxic” each time. In addition, the EC50 in [2] worked out at 35 nM. Also, the Ki in [5] came to 37 nM; in [6] it was 35 nM; in data set [7] it was 16 nM; in data set [8], 101 nM; in data set [9], 28 nM; in data set [10] it was 23 nM. Further, in data set [11], the Ki amounted to 20 nM.

With `O=[P@@]1(c2ccccc2)O[C@H](COCc2ccccc2)[C@@H](OCc2ccccc2)[C@H](OCc2ccccc2)[C@@H]1Cl`, the EC50 in data set [2] was 36 nM. In addition, the inhibition constant (Ki) in [5] worked out at 35 nM; in data set [6], 34 nM; in data set [7], 19 nM; in data set [8], 41 nM; in data set [9] it was 28 nM; in data set [10], 23 nM. Moreover, the affinity in data set [11], expressed as Ki, was 49 nM.
